In ChEMBL document CHEMBL1130252, “5-HT1B receptor antagonist properties of novel arylpiperazide derivatives of 1-naphthylpiperazine” (J Med Chem, 1997):

Columns and labels:
[1] = target: T1, 5-hydroxytryptamine receptor 1A (Homo sapiens, UniProt P08908); experiment: Receptor binding affinity for cloned human 5-hydroxytryptamine 1A receptor in HeLa cells; format: cell-based
T1 sequence (P08908 whole entry): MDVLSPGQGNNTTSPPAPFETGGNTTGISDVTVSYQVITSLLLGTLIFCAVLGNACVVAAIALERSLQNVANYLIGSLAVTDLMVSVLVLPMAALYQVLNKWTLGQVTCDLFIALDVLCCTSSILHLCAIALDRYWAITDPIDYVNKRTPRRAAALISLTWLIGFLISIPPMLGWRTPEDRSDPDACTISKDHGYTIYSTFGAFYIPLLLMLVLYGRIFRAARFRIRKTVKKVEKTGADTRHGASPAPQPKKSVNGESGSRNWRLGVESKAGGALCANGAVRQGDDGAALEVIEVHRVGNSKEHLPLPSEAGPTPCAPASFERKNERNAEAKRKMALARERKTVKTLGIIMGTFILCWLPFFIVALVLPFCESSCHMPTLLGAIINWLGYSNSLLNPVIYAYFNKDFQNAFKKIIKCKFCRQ

[2] = target: T2, 5-hydroxytryptamine receptor 1B (Homo sapiens, UniProt P28222); experiment: Receptor binding affinity for cloned human 5-hydroxytryptamine 1B receptor in Cos-7 cells; format: cell-based
[3] = target: T2, 5-hydroxytryptamine receptor 1B; experiment: Percentage Maximal inhibition obtained with 1 uM 5-HT against 5-hydroxytryptamine 1B receptor
Summary of the method: (§1)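 Human 5-HT1B receptors expressed in CHO-K1 cells. Agonist response read as inhibition of forskolin-stimulated cAMP formation. EC50 determined, and Emax expressed as a percentage of the maximal inhibition produced by 1 µM 5-HT. Values are the mean of two or three experiments, each run in duplicate, with individual values typically within ±10-20% of the mean.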

[4] = target: 5-hydroxytryptamine receptor 1D (Homo sapiens, UniProt P28221); experiment: Receptor binding affinity for cloned human 5-hydroxytryptamine 1D receptor in Cos-7 cells; format: cell-based
[5] = target: T2, 5-hydroxytryptamine receptor 1B; experiment: Antagonism tested at 1 uM against the agonist-induced inhibitory effect of 10 nM 5-carbamoyltryptamine(5-CT); format: functional
Summary of the method: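 Run in the same forskolin-stimulated cAMP system, with h5-HT1B receptors expressed in CHO-K1 cells. The compound at 1 µM was tested against the inhibition of cAMP formation produced by 10 nM 5-CT. Values are the mean of two or three experiments, each in duplicate.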

[6] = target: T2, 5-hydroxytryptamine receptor 1B; experiment: Agonist activity at 5-hydroxytryptamine 1B receptor by measuring the inhibition of forskolin-stimulated cAMP formation; format: functional; summary of the method: as §1
[7] = target: T2, 5-hydroxytryptamine receptor 1B; conditions: 1 uM

Chain of 5-hydroxytryptamine receptor 1D (P28221 whole entry): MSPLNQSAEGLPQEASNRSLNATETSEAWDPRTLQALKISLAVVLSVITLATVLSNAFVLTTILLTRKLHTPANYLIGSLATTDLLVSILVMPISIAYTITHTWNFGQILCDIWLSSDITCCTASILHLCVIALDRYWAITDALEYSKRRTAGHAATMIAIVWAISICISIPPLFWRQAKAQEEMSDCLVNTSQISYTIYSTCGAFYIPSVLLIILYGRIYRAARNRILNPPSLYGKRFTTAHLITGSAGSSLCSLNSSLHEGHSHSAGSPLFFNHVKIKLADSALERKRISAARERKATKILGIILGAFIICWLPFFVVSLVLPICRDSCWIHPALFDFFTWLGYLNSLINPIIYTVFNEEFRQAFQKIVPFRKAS
T2 sequence (P28222 whole entry): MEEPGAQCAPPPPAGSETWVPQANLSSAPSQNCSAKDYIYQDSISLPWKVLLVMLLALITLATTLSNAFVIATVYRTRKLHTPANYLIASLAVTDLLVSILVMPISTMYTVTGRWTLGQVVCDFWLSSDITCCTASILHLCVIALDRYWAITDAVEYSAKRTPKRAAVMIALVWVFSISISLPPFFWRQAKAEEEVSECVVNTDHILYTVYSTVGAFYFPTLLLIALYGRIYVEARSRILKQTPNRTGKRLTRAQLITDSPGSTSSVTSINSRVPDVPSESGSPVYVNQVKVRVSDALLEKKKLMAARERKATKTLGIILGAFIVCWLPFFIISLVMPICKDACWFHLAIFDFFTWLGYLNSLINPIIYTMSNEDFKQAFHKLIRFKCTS

| Compound | Ki [1] | Ki [2] | Emax [3] | Ki [4] | Antagonism [5] | EC50 [6] | Antagonism [7] |
| --- | --- | --- | --- | --- | --- | --- | --- |
| c1ccc2c(N3CCNCC3)cccc2c1 | 9.2 nM | 10.1 nM | < 10% | 6.2 nM | 96% | > 1000 nM | – |
| Cc1ccccc1N1CCN(C(=O)COc2ccc3cccc(N4CCN(C)CC4)c3c2)CC1 | – | 0.3 nM | < 10% | 0.69 nM | – | > 1000 nM | 80% |
| COc1ccc2ccc(N3CCNCC3)cc2c1 | 2.8 nM | 2 nM | < 10% | 0.7 nM | 95% | > 1000 nM | – |
| Cc1cc(C)c(N2CCN(C(=O)COc3ccc4cccc(N5CCN(C)CC5)c4c3)CC2)c(C)c1 | 117 nM | 1.4 nM | 26% | 1.9 nM | 46% | 25 nM | – |
| Cc1ccccc1CN1CCN(C(=O)COc2ccc3cccc(N4CCN(C)CC4)c3c2)CC1 | 22.7 nM | 0.2 nM | < 10% | 0.55 nM | 87% | > 1000 nM | – |
| CN1CCN(c2cccc3ccc(OCC(=O)N4CCN(c5cccc6c5OCCO6)CC4)cc23)CC1 | 14.1 nM | 0.43 nM | 58% | 0.45 nM | 45% | 25 nM | – |
| COc1cccc(N2CCN(C(=O)COc3ccc4cccc(N5CCN(C)CC5)c4c3)CC2)c1OC | 13.4 nM | 0.44 nM | 69% | 0.62 nM | 47% | 30 nM | – |
| CN1CCN(c2cccc3ccc(OCC(=O)N4CCN(c5cccc6ccccc56)CC4)cc23)CC1 | 114 nM | 0.43 nM | < 10% | 0.88 nM | 57% | > 1000 nM | – |
| CN1CCN(c2cccc3ccc(OCC(=O)N4CCN(c5ccccc5C#N)CC4)cc23)CC1 | 12.3 nM | 0.38 nM | 48% | 0.51 nM | 56% | 28 nM | – |
